The values below come from ChEMBL document CHEMBL2311406, “Structure-based design of high-affinity macrocyclic peptidomimetics to block the menin-mixed lineage leukemia 1 (MLL1) protein-protein interaction” (J Med Chem, 2013).

*1 amine or outer side, *2 acyl side, *3 side chain or, on linkers, in order; H or OH if unused. Where a SMILES comes first, the peptide text is derived from it. Bridges are numbered along the chain shown (N, C = ends). [ ]: non-standard residue; d: D form. hhhhLys = O=C([C@H](CCCCCCCCN[*:3])N[*:1])[*:2]; Ahp(2) = CCCCC[C@H](N)C(=O)O; hLys = NCCCCC[C@H](N)C(=O)O; Ac5c = NC1(C(=O)O)CCCC1; Abu = CC[C@H](N)C(=O)O; Ac3c = NC1(C(=O)O)CC1; Aib = CC(C)(N)C(=O)O

This assay deals with T1, Menin (Homo sapiens, UniProt O00255).
T1 sequence (O00255 whole entry): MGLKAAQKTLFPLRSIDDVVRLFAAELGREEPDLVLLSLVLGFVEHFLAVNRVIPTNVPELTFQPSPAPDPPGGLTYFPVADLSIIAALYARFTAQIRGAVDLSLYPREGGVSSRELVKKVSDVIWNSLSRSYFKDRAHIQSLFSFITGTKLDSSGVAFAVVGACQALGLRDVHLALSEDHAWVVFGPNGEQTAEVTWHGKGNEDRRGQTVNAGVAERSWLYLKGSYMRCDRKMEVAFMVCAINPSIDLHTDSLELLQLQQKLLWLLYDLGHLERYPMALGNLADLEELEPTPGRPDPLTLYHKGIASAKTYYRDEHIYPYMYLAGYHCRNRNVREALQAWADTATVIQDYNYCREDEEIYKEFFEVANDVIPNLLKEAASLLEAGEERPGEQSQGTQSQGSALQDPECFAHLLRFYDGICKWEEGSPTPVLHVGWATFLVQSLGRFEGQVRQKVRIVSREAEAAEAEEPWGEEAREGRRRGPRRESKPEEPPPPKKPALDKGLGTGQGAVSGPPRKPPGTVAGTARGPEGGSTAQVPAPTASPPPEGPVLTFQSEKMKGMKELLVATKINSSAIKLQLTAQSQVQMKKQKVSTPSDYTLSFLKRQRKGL
The assay can be described thus: Binding affinity to menin (unknown origin) after 60 mins by fluorescence polarization assay. A digest of the protocol: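 Competitive FP with fluorescein-labeled peptide tracers. Compound in DMSO (2% final) was added to a preincubated menin/tracer complex in 100 mM potassium phosphate pH 7.5 with 100 μg/mL bovine γ-globulin and 0.02% sodium azide. Menin/tracer/detergent were 30 nM/3 nM/0.005% Triton X-100 or 3 nM/2 nM/0.02% Tween-20. Ki was derived from the fitted IC50, probe Kd and assay concentrations.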
`CC(=O)N[C@@H](CCCNC(=N)N)C(=O)N[C@@H](Cc1c[nH]c2ccccc12)C(=O)N[C@H]1CCCCCCNC(=O)[C@@H]2CCCN2C(=O)[C@H](CCCNC(=N)N)NC(=O)[C@H](C)NC(=O)[C@@H]2CCCN2C(=O)[C@H](Cc2ccccc2)NC1=O` displayed an IC50 of 63.3 nM and an inhibition constant (Ki) of 17.5 nM.

In turn, `CC(=O)N[C@@H](CCCNC(=N)N)C(=O)N[C@@H](Cc1c[nH]c2ccccc12)C(=O)N[C@H]1CCCCCCCCCNC(=O)[C@@H]2CCCN2C(=O)[C@H](CCCNC(=N)N)NC(=O)[C@H](C)NC(=O)[C@@H]2CCCN2C(=O)[C@H](Cc2ccccc2)NC1=O` returned an IC50 of 144 nM and a Ki of 42.5 nM.

`CC(=O)N[C@@H](CCCNC(=N)N)C(=O)N[C@@H](Cc1c[nH]c2ccccc12)C(=O)N[C@H]1CCCCNC(=O)[C@@H]2CCCN2C(=O)[C@H](CCCNC(=N)N)NC(=O)[C@H](C)NC(=O)[C@@H]2CCCN2C(=O)[C@H](Cc2ccccc2)NC1=O` (Ac-RWKFPARP; lactam 3-C): the IC50 stood at 11000 nM and the Ki came out at 3320 nM.

`CCCCC[C@H](NC(=O)[C@H](Cc1c[nH]c2ccccc12)NC(=O)[C@H](CCCNC(=N)N)NC(C)=O)C(=O)N[C@@H](Cc1ccccc1)C(=O)N1CCC[C@H]1C(=O)N[C@@H](C)C(=O)N[C@@H](CCCNC(=N)N)C(=O)N1CCC[C@H]1C(=O)NCC` (Ac-RW[Ahp(2)]FPARP-NHEt): the concentration for half-maximal inhibition (IC50) was 7390 nM and the affinity corresponds to a Ki of 2170 nM.

The compound `CC(=O)N[C@@H](CCCNC(=N)N)C(=O)N[C@@H](Cc1c[nH]c2ccccc12)C(=O)N[C@H]1CCCCCNC(=O)[C@@H]2CCCN2C(=O)[C@H](CCCNC(=N)N)NC(=O)[C@H](C)NC(=O)[C@@H]2CCCN2C(=O)[C@H](Cc2ccccc2)NC1=O` (Ac-RW[hLys]FPARP; lactam 3-C) yielded an IC50 of 514 nM and a Ki of 136 nM.

Consider `CC(=O)N[C@@H](CCCNC(=N)N)C(=O)N[C@@H](Cc1c[nH]c2ccccc12)C(=O)N[C@H]1CCCCCCCCNC(=O)[C@@H]2CCCN2C(=O)[C@H](CCCNC(=N)N)NC(=O)[C@H](C)NC(=O)[C@@H]2CCCN2C(=O)[C@H](Cc2ccccc2)NC1=O` (Ac-RW[hhhhLys]FPARP; lactam 3-C), for which the IC50 was 25 nM and the affinity, expressed as Ki, was 6.9 nM.

On to `CC(=O)N[C@H]1CCCCCCCCNC(=O)[C@@H]2CCCN2C(=O)[C@H](CCCNC(=N)N)NC(=O)[C@H](C)NC(=O)[C@@H]2CCCN2C(=O)[C@H](Cc2ccccc2)NC1=O` (Ac-[hhhhLys]FPARP; lactam 1-C), for which the 50% inhibitory concentration (IC50) turned out to be 2160 nM and affinity was put at a Ki of 586 nM.

Regarding `C[C@@H]1NC(=O)[C@@H]2CCCN2C(=O)[C@H](Cc2ccccc2)NC(=O)[C@@H](N)CCCCCCCCNC(=O)[C@@H]2CCCN2C(=O)[C@H](CCCNC(=N)N)NC1=O` (H-[hhhhLys]FPARP; lactam 1-C), the half-inhibitory concentration (IC50) came to 665 nM and the Ki came out at 197 nM.

`CC[C@@H]1NC(=O)[C@@H]2CCCN2C(=O)[C@H](Cc2ccccc2)NC(=O)[C@@H](N)CCCCCCCCNC(=O)[C@@H]2CCCN2C(=O)[C@H](CCCNC(=N)N)NC1=O` (H-[hhhhLys]FP[Abu]RP; lactam 1-C): the IC50 was determined as 10700 nM and affinity was put at a Ki of 3180 nM.

As for `N=C(N)NCCC[C@@H]1NC(=O)C2(CC2)NC(=O)[C@@H]2CCCN2C(=O)[C@H](Cc2ccccc2)NC(=O)[C@@H](N)CCCCCCCCNC(=O)[C@@H]2CCCN2C1=O` (H-[hhhhLys]FP[Ac3c]RP; lactam 1-C), the IC50 turned out to be 194 nM and the Ki is 55.5 nM.

`N=C(N)NCCC[C@@H]1NC(=O)C2(CCCC2)NC(=O)[C@@H]2CCCN2C(=O)[C@H](Cc2ccccc2)NC(=O)[C@@H](N)CCCCCCCCNC(=O)[C@@H]2CCCN2C1=O` (H-[hhhhLys]FP[Ac5c]RP; lactam 1-C): the IC50 worked out at 6320 nM and the Ki is 1660 nM.

As to `CC1(C)NC(=O)[C@@H]2CCCN2C(=O)[C@H](Cc2ccccc2)NC(=O)[C@@H](N)CCCCCCCCNC(=O)[C@@H]2CCCN2C(=O)[C@H](CCCNC(=N)N)NC1=O` (H-[hhhhLys]FP[Aib]RP; lactam 1-C), the IC50 was determined as 226 nM and the inhibition constant Ki stood at 67 nM.
